In ChEMBL document CHEMBL1124161, “4-Hydroxy-3-quinolinecarboxamides with antiarthritic and analgesic activities” (J Med Chem, 1988):
Activity calls are given as the source filed them. The rule behind the calls is not given here.

Assays:
[1] = test system: Rattus norvegicus; assay: Anti-arthritis activity against adjuvant-induced arthritis in rats after peroral administration; format: functional
Outline: (§1)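 Groups of five male Lewis rats, 40–50 days old, given intraplantar injection in right hind paw of 0.6 mg Mycobacterium butyricum in 0.1 mL Bayol 55. Drug given in food from adjuvant day to day 17. Injected and noninjected hind paw volumes measured day 17 against normal controls. ED50 by least-squares curve fitting or Litchfield–Wilcoxon probit.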

[2] = test system: Mus musculus; assay: Analgesic activity against acetic acid induced writhing test in mouse after peroral administration at 100 mg/kg; IA=Inactive; format: functional, organism-based; set-up: dose 100 mg/kg
Outline: (§2)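 Female mice (20–22 g), groups of 10, fasted 7 h; drug given orally 30 min before intraperitoneal injection of 0.2 mL 1% aqueous acetic acid. Stretching/writhing movements counted from minute 5 to 20 after irritant.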

[3] = test system: Mus musculus; assay: Analgesic activity against acetic acid induced writhing test in mouse after peroral administration; format: functional
[4] = test system: Rattus norvegicus; assay: Ulcerogenic effect after oral administration (gastric ulcer); format: functional
Outline: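 Groups of eight female rats (120–150 g), fasted 24 h, dosed orally; killed 7 h later and stomachs scored. Ulceration index = (mean ulcer degree × rats with ulcers / number of rats) × 100, ulcers being scores above 0.5. ED100 (index 100, max 300) read graphically.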

[5] = test system: Rattus norvegicus; assay: Antiinflammatory activity against carrageenan-induced foot edema in rat after peroral administration; format: functional; conditions: po
Outline: (§3)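 Groups of eight male Sprague-Dawley rats (150–180 g) dosed orally at the time of subplantar injection of 0.5 mg carrageenin. Paw volume difference measured before and 5 h after injection. Expressed as ED40, estimated graphically or by Litchfield–Wilcoxon probit analysis.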

[6] = molecular target: T1, Cyclooxygenase (Bos taurus, UniProt O62664+O62698); assay: Inhibition of bovine Prostaglandin G/H synthase in seminal vesicle microsomes in vitro
T1 sequence (O62664 whole entry): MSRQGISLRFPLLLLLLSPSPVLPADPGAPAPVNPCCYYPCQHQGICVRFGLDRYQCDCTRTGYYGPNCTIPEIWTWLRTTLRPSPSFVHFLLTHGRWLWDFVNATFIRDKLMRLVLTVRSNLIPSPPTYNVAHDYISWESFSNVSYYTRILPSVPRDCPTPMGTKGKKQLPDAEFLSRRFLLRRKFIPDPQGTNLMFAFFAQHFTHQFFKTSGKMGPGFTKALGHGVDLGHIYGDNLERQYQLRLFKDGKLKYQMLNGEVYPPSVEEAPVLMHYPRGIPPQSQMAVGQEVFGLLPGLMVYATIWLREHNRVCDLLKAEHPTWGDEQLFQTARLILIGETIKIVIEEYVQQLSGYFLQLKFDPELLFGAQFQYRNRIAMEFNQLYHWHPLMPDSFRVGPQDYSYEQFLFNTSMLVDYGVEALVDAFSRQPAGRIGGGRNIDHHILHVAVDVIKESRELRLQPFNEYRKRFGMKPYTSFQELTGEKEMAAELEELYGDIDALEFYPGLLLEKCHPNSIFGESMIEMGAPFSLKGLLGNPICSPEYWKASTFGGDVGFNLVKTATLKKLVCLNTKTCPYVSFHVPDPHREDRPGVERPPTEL
T1 sequence (O62698 whole entry): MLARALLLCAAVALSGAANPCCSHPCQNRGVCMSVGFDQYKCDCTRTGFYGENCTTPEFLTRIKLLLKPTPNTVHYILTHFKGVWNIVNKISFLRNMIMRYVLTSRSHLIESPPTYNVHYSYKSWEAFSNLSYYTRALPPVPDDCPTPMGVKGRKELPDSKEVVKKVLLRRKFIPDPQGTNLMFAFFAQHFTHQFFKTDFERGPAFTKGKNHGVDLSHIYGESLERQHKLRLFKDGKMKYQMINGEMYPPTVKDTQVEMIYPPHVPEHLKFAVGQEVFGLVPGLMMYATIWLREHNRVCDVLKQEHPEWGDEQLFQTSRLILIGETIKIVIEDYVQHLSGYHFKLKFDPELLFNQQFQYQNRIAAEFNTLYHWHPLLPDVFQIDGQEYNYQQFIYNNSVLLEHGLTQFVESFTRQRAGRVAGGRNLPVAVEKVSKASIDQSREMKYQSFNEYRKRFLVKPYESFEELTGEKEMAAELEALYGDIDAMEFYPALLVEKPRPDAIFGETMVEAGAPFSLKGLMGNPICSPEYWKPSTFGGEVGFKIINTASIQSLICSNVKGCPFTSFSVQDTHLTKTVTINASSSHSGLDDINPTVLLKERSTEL

[7] = molecular target: T2, Polyunsaturated fatty acid 5-lipoxygenase (Rattus norvegicus, UniProt P12527); assay: Inhibition of 5-lipoxygenase from rat peritoneal neutrophils in vitro
T2 sequence (P12527 whole entry): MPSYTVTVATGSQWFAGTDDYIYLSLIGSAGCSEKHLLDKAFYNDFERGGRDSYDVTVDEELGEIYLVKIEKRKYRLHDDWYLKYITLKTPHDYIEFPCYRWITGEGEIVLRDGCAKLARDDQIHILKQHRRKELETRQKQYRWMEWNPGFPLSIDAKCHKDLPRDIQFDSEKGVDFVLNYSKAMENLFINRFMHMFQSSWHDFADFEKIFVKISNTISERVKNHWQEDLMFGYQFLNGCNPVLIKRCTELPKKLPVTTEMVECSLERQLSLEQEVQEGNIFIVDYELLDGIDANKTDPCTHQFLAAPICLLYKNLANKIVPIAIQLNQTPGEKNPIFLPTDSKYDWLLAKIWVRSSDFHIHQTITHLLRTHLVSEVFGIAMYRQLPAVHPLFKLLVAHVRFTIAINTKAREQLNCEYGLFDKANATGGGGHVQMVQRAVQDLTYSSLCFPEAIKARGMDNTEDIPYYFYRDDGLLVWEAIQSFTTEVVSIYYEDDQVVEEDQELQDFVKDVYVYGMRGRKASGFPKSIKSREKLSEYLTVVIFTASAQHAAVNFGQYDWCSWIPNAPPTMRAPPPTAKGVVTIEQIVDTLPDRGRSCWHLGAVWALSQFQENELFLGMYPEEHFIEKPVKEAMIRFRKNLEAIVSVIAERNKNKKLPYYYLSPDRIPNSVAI

[8] = species on record: Rattus norvegicus; assay: Antiarthritis activity against adjuvant-induced arthritis in rats; format: functional; outline: as §1
[9] = test system: Mus musculus; assay: Analgesic activity against acetic acid induced writhing test in mouse administered po at 100 mg/kg; IA=Inactive; format: functional, organism-based; set-up: dose 100 mg/kg; outline: as §2
[10] = test system: Rattus norvegicus; assay: Antiarthritis activity against adjuvant-induced arthritis in rats at 25 mg/kg; IA=Inactive; format: functional, organism-based; set-up: dose 25 mg/kg
[11] = test system: Mus musculus; assay: Analgesic activity against acetic acid induced writhing test in mouse after peroral administration at 100 mg/kg; IA=Inactive
[12] = test system: Mus musculus; assay: Analgesic activity against acetic acid induced writhing test in mouse administered po at 50 mg/kg; IA=Inactive; format: functional, organism-based; set-up: dose 50 mg/kg; outline: as §2
[13] = test system: Rattus norvegicus; assay: Antiinflammatory activity against carrageenan-induced foot edema in rat after peroral administration at 25 mg/kg; IA=Inactive; format: functional, organism-based; set-up: dose 25 mg/kg
[14] = test system: Rattus norvegicus; assay: Antiarthritis activity against adjuvant-induced arthritis in rats after peroral administration at 15 mg/kg; IA=Inactive; format: functional, organism-based; set-up: dose 15 mg/kg; outline: as §1
[15] = test system: Mus musculus; assay: Analgesic activity against acetic acid induced writhing test in mouse after peroral administration, treatment 6 hr before testing; format: functional; conditions: po
Outline: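 Groups of 10 female mice (20–22 g), fasted 7 h, dosed orally 6 h before ip injection of 0.2 mL 1% aqueous acetic acid. Stretching and writhing movements counted from minute 5 to 20 after irritant. ED50 evaluated graphically or by computerized least-squares curve fitting.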

[16] = test system: Rattus norvegicus; assay: Ulcerogenic effect after oral administration (intestinal ulcer); format: functional
Outline: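 Nonfasted male rats (150–180 g) killed 24 h after oral dosing, and intestinal ulcers scored. Ulceration index = (mean degree × rats with ulcers / rats) × 100. ED100 (index 100) determined graphically.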

[17] = test system: Rattus norvegicus; assay: Antiinflammatory activity against carrageenan-induced foot edema in rat after peroral administration of 100 mg/kg; IA=Inactive; format: functional, organism-based; set-up: dose 100 mg/kg
[18] = test system: Rattus norvegicus; assay: Antiinflammatory activity against carrageenan-induced foot edema after peroral administration in rat; format: functional; conditions: po; outline: as §3
[19] = test system: Rattus norvegicus; assay: Antiinflammatory activity against carrageenan-induced foot edema in rat after oral administration of 20 mg/kg; IA=Inactive; format: functional, organism-based; set-up: dose 20 mg/kg
[20] = Rattus norvegicus, po, read-out: ED50
[21] = Mus musculus, po, read-out: ED50

SMILES: CC(=O)OC(c1nc2c(C(F)(F)F)cccc2c(O)c1C(=O)Nc1ccccn1)C(C)C (stereo not given)
- ED50 [1, 20]: ≥ 5 mg/kg
- ED50 [2]: inactive

SMILES: CCC(O)c1nc2c(C(F)(F)F)cccc2c(O)c1C(=O)Nc1nccs1 (stereo in doubt; 89)
- ED50 [3]: 3 mg/kg
- ED100 [4]: 12 mg/kg
- ED40 [5]: 5 mg/kg
- ED50 [1]: 1.6 mg/kg
- IC50 [6]: 0.2 µM
- IC50 [7]: 1.1 µM
- ED50 [8]: 2 mg/kg

SMILES: CCC(=O)OC(c1nc2c(C(F)(F)F)cccc2c(O)c1C(=O)Nc1ccccn1)C(C)C (stereo not given)
- ED50 [1, 20]: 5 mg/kg
- ED50 [9]: inactive

SMILES: O=C(Nc1nccs1)c1c(CO)nc2c(C(F)(F)F)cccc2c1O
- ED50 [10]: inactive
- ED50 [11]: inactive

SMILES: CC(O)c1nc2c(C(F)(F)F)cccc2c(O)c1C(=O)Nc1nccs1 (stereo not given)
- ED50 [3, 21]: 1.2 mg/kg
- ED50 [8]: ≥ 5 mg/kg

SMILES: Cc1cnc(NC(=O)c2cnc3c(C(F)(F)F)cccc3c2O)s1
- ED50 [12]: inactive

SMILES: O=C(Nc1nccs1)c1c(C(Cl)Cl)nc2c(F)cccc2c1O
- ED50 [3, 21]: 25 mg/kg
- ED50 [13]: inactive

SMILES: C[C@@H](N)c1nc2c(C(F)(F)F)cccc2c(O)c1C(=O)Nc1nccs1
- ED50 [3, 21]: > 100 mg/kg
- ED50 [14]: inactive

SMILES: CCC(=O)OC(CC)c1nc2c(C(F)(F)F)cccc2c(O)c1C(=O)Nc1nccs1 (stereo in doubt; 102)
- ED50 [3]: 50 mg/kg
- ED100 [4]: >300 mg/kg
- ED50 [15]: 4.6 mg/kg
- ED40 [5]: 4 mg/kg
- ED50 [1]: 0.7 mg/kg
- IC50 [6]: 2.1 µM
- IC50 [7]: 3 µM
- ED50 [8]: 0.7 mg/kg
- ED100 [16]: >250 mg/kg

SMILES: CC(C)c1ccc2nc(C(F)(F)F)c(C(=O)Nc3nccs3)c(O)c2c1
- ED50 [3, 21]: > 100 mg/kg
- ED50 [17]: inactive

SMILES: CCCCC(O)c1nc2c(C(F)(F)F)cccc2c(O)c1C(=O)Nc1nccs1 (stereo not given)
- ED50 [3, 21]: ≥ 100 mg/kg
- ED40 [18]: > 100 mg/kg
- ED50 [1, 20]: > 20 mg/kg

SMILES: Cc1cc(NC(=O)c2cnc3c(C(F)(F)F)cccc3c2O)no1
- ED50 [12]: inactive

SMILES: CCCCCCCCCCCC(=O)OC(CC)c1nc2c(C(F)(F)F)cccc2c(O)c1C(=O)Nc1nccs1 (stereo not given)
- ED50 [1, 20]: > 5 mg/kg
- ED50 [2]: inactive

SMILES: O=C(Nc1nccs1)c1c(Cc2ccccc2)nc2c(C(F)(F)F)cccc2c1O
- ED50 [3, 21]: 40 mg/kg
- ED50 [19]: inactive

SMILES: CN1C(C(=O)Nc2ccccn2)=C(O)c2ccccc2S1(=O)=O [PIROXICAM]
- ED50 [3, 21]: 3.3 mg/kg
- ED100 [4]: 9 mg/kg
- ED40 [5]: 8 mg/kg
- ED50 [1, 20]: 0.8 mg/kg
- IC50 [7]: > 100 µM
- ED100 [16]: 20 mg/kg
